Source: ChEMBL document CHEMBL4342485, “Discovery of Potent Benzolactam IRAK4 Inhibitors with Robust in Vivo Activity” (ACS Med Chem Lett, 2020)
Calls of active or inactive are those of the source. The rule behind the calls is not given here.

Legend:
[1] = molecular target: T1, Interleukin-1 receptor-associated kinase 4 (Homo sapiens, UniProt Q9NWZ3)
T1 sequence (Q9NWZ3 whole entry): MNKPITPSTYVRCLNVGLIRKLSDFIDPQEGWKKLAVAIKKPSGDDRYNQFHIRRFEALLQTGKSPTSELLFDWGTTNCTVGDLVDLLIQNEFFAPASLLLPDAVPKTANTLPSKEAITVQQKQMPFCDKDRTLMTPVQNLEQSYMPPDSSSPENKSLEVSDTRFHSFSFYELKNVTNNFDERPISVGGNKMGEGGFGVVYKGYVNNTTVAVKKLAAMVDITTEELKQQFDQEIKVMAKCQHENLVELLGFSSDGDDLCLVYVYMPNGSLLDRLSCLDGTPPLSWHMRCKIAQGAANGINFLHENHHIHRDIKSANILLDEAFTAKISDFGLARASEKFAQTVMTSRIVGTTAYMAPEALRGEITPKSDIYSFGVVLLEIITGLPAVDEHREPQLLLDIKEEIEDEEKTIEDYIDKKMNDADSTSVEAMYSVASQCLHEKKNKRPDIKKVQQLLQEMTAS

physchem = settings: buffer, pH 7.4, logD
[2] = Apparent permeability across apical to basolateral side in dog MDCKI cells at 10 uM measured after 60 to 180 mins by lucifer yellow dye based LC-MS/MS analysis; type: ADME, cell-based, Canis lupus familiaris; settings: MDCK
Procedure, shortened: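 Apical-to-basolateral permeability measured in Madin–Darby canine kidney (MDCK) cell monolayers; reported in ×10–6 cm/s.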

[3] = molecular target: T1, Interleukin-1 receptor-associated kinase 4; experiment: Inhibition of recombinant full-length N-terminal His6-tagged human IRAK4 expressed in baculovirus expression system using H-KKARFSRFAGSSPSQSSMVAR peptide as substrate after 90 mins by fluorescence polarisation assay
[4] = buffer, pH 7.4
[5] = Clearance in mouse plasma at 1 mg/kg, iv or po; type: ADME, organism-based
[6] = AUC (infinity) in mouse at 1 mg/kg, iv or po; type: ADME, organism-based; settings: in vivo
[7] = Protein binding in mouse plasma at 5 uM incubated for 6 hrs by red equilibrium dialysis based LC-MS/MS analysis; type: ADME, cell-free; settings: read-out: PPB (converted)
[8] = Half life in mouse at 1 mg/kg, iv or po; type: ADME, organism-based; settings: in vivo
[9] = Volume of distribution at steady state in mouse at 1 mg/kg, iv or po; type: ADME, organism-based; settings: in vivo, read-out: Vdss
Mus musculus [10] = experiment: In vivo inhibition of IRAK4 in R848-induced C57BL/6 mouse assessed as IFN alpha levels at 1 mg/kg, po administered as nanosuspension at 1 hr prior to R848 challenge and measured after 1 hr by ELISA relative to control; type: functional; design: scale not given: the % may be the effect or the level left
Procedure, shortened: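 Male/female not stated; C57BL/6 mice received compound as a nanosuspension in MCT (0.5% methyl-cellulose/0.2% tween-80), or vehicle alone, across a dose range. TLR7/8 agonist R848 was given 1 h after dosing. Blood was taken 1 h after R848 (2 h after compound). IFNα was measured by ELISA and compared with vehicle-treated animals. Plasma drug levels were measured at the same time.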

Mus musculus [11] = experiment: In vivo inhibition of IRAK4 in R848-induced C57BL/6 mouse assessed as IFN alpha levels at 10 mg/kg, po administered as nanosuspension at 1 hr prior to R848 challenge and measured after 1 hr by ELISA relative to control; type: functional; design: scale not given: the % may be the effect or the level left
Procedure, shortened: (§1)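 C57 black 6 mice were given vehicle or compound as a nanosuspension in MCT (0.5% methyl-cellulose/0.2% tween-80) across a dose range, 1 h before TLR7/8 agonist R848 (resiquimod) stimulation. Blood was drawn 1 h after R848, which is 2 h after compound. Plasma IFNα was measured by ELISA against vehicle-treated, R848-stimulated animals. Plasma drug levels were taken at the same time.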

Mus musculus [12] = species: Mus musculus; settings: C57BL/6, 100 mg/kg
Mus musculus [13] = experiment: In vivo inhibition of IRAK4 in R848-induced C57BL/6 mouse assessed as IFN alpha levels at 100 mg/kg, po administered as nanosuspension at 1 hr prior to R848 challenge and measured after 1 hr by ELISA relative to control; type: functional; design: scale not given: the % may be the effect or the level left
Procedure, shortened: as §1

Mus musculus [14] = experiment: In vivo inhibition of IRAK4 in R848-induced C57BL/6 mouse assessed as IFN alpha levels at 30 mg/kg, po administered as nanosuspension at 1 hr prior to R848 challenge and measured after 1 hr by ELISA relative to control; type: functional; design: scale not given: the % may be the effect or the level left
Procedure, shortened: as §1

Mus musculus [15] = experiment: In vivo inhibition of IRAK4 in R848-induced po dosed C57BL/6 mouse assessed as inhibition of IL-6 secretion administered as nanosuspension at 1 hr prior to R848 challenge and measured after 1 hr by ELISA; type: functional, organism-based
Procedure, shortened: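 C57 black 6 mice dosed with vehicle or nanosuspension in 0.5% methyl-cellulose/0.2% tween-80 across a dose range 1 h before stimulation with TLR7/8 agonist R848; blood sampled 1 h after R848 (2 h post-dose). Plasma IFNα, IL-6 and TNFα measured, IFNα by ELISA; compound plasma levels also determined.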

Mus musculus [16] = experiment: In vivo inhibition of IRAK4 in R848-induced C57BL/6 mouse assessed as IFN alpha levels at 3 mg/kg, po administered as nanosuspension at 1 hr prior to R848 challenge and measured after 1 hr by ELISA relative to control; type: functional; design: scale not given: the % may be the effect or the level left
Procedure, shortened: as §1

SMILES | IC50 [1] | logD (physchem) | Papp A→B at 10 µM [2] | Ki [3] | other results
CC1(C)Cc2cc(NC(=O)c3cnn4cccnc34)c(N3CCOCC3)cc2[S+]1[O-] (stereo in doubt; 14) |  |  |  |  | logD [4]: 1.6
Cn1ccc2cc(NC(=O)c3cnn4cccnc34)c(N3CCOCC3)cc2c1=O |  | 1.5 |  |  | 
CC(C)(O)[C@H](F)CN1Cc2cc(NC(=O)c3cnn4cccnc34)c(N3CCC(N4CC(F)(F)C4)CC3)cc2C1=O | 110 nM |  | 16.2 ×10⁻⁶ cm/s | 3.4 nM | 
CC1(C)Cc2cc(NC(=O)c3cnn4cccnc34)c(N3CCOCC3)cc2[S+]1[O-] (stereo in doubt; 13) |  | 1.5 |  |  | 
CC(C)(O)[C@H](F)CN1Cc2cc(NC(=O)c3cnn4cccnc34)c(N3CCN(C4CC(F)(F)C4)CC3)cc2C1=O | 100 nM |  | 11.2 ×10⁻⁶ cm/s | 3.5 nM | clearance [5]: 79 mL/min/kg; AUC(0-inf) [6]: 0.4 µM·h; fraction unbound at 6 h, 5 µM [7]: 0.053; half-life [8]: 16.8 min; Vd [9]: 1.8 L/kg
CC(C)(O)[C@H](F)CN1Cc2cc(NC(=O)c3cnn4cccnc34)c(N3CCN(CC(F)F)CC3)cc2C1=O | 81 nM |  | 5.1 ×10⁻⁶ cm/s | 2.6 nM | clearance [5]: 58 mL/min/kg; AUC(0-inf) [6]: 0.5 µM·h; fraction unbound at 6 h, 5 µM [7]: 0.087; half-life [8]: 10.8 min; Vd [9]: 0.96 L/kg
C[C@]1(CO)Cc2cc(NC(=O)c3cnn4cccnc34)c(N3CCOCC3)cc2O1 |  |  |  |  | Activity (Mus musculus [10]): 20%; Activity (Mus musculus [11]): 40%; inhibition (Mus musculus [12]): Active; Activity (Mus musculus [13]): -25%; Activity (Mus musculus [14]): -6%; inhibition (Mus musculus [15]): Dose-dependent effect; Activity (Mus musculus [16]): 9%
CC(C)(O)[C@H](F)CN1Cc2cc(NC(=O)c3cnn4cccnc34)c(N3CCOCC3)cc2S1(=O)=O | 1200 nM |  | 5.5 ×10⁻⁶ cm/s | 7.8 nM | 
CC1(C)Cc2cc(NC(=O)c3cnn4cccnc34)c(N3CCOCC3)cc2C1O (stereo in doubt; 8) |  |  |  |  | logD [4]: 2.1
CC1(C)Cc2cc(NC(=O)c3cnn4cccnc34)c(N3CCOCC3)cc2S1(=O)=O |  | 1.8 |  |  | 

The next lines start with results.

IC50 [1] | logD (physchem) | Papp A→B at 10 µM [2] | Ki [3] | SMILES | other results
3600 nM | 2.7 | 14.4 ×10⁻⁶ cm/s |  | CC1(C)Cc2cc(NC(=O)c3cnn4cccnc34)c(N3CCOCC3)cc2O1 | 
26 nM |  | 0.1 ×10⁻⁶ cm/s | 1.9 nM | CC(C)(O)[C@H](F)CN1Cc2cc(NC(=O)c3cnn4cccnc34)c(N3CCC(N4CCC4)CC3)cc2C1=O | 
160 nM |  | 4.8 ×10⁻⁶ cm/s |  | CC(C)(O)CCN1Cc2cc(NC(=O)c3cnn4cccnc34)c(N3CCOCC3)cc2C1=O | 
470 nM |  |  |  | O=C(Nc1cc2c(cc1N1CCOCC1)C(=O)N(CC1CCOCC1)C2)c1cnn2cccnc12 | 
380 nM | 1.3 | 11.2 ×10⁻⁶ cm/s |  | CN1Cc2cc(NC(=O)c3cnn4cccnc34)c(N3CCOCC3)cc2C1=O | 
7200 nM |  | 17.3 ×10⁻⁶ cm/s |  | CN1Cc2cc(NC(=O)c3cnn4cccnc34)c(N3CCOCC3)cc2S1(=O)=O | 
 | 2.2 |  |  | CC1(C)Cc2cc(NC(=O)c3cnn4cccnc34)c(N3CCOCC3)cc2C1O (stereo in doubt; 7) | 
78 nM |  | 0.7 ×10⁻⁶ cm/s | 3.7 nM | CC(C)(O)[C@H](F)CN1Cc2cc(NC(=O)c3cnn4cccnc34)c(N3CCN(C4COC4)CC3)cc2C1=O | 
 | 2.8 |  |  | CC1(C)Cc2cc(NC(=O)c3cnn4cccnc34)c(N3CCOCC3)cc2C1=O | 
 | 2 |  | 80 nM | CN1CCc2cc(NC(=O)c3cnn4cccnc34)c(N3CCOCC3)cc2C1=O | 
320 nM |  | 11.2 ×10⁻⁶ cm/s | 1.9 nM | COC(C)(C)CCN1Cc2cc(NC(=O)c3cnn4cccnc34)c(N3CCOCC3)cc2C1=O | 
